# Laboratory results taken from ChEMBL document CHEMBL5724801, “EUbOPEN Chemogenomics Library - Multiplex” (2024).
# Values joined by “and” are separate entries in the source; they are usually repeats but may differ in a detail not shown here. Equal entries are not always repeated.
# Key:
# U2OS = assay: Multiplex assay against U2OS; assay type: toxicity, cell-based; settings: human
# In short: (§1)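 Phenotypes for tubulin, mitochondrial mass and membrane permeability are expressed as per cents of healthy-nucleus cells. Cells were stained live at seeding with Hoechst33342, BioTracker Green Microtubule Cytoskeleton Dye, MitoTracker Red and Annexin V Alexa Fluor 680, then imaged after compound addition on a CQ1 microscope at 37°C and 5% CO2. Machine-learning gating in CellPathfinder separated Hoechst high-intensity objects from normal cells, divided normal cells by nuclear state (healthy, pyknosed, fragmented) and divided pyknosed cells into mitotic or apoptotic.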
# Fibroblast = assay: Multiplex assay against human fibroblast; assay type: toxicity, cell-based; in short: as §1
# [1] = 24 h, 1 µM, compound concentration 1 uM
# [2] = 24 h, 10 µM, compound concentration 10 uM
# [3] = 48 h, 1 µM, compound concentration 1 uM
# [4] = 48 h, 10 µM, compound concentration 10 uM
# [5] = 12 h, 1 µM, compound concentration 1 uM
# [6] = 12 h, 10 µM, compound concentration 10 uM
smiles,measurement,setting,value
COC[C@@H](c1ccc(C(F)(F)F)cc1)N1CCN(C2(C)CCN(C(=O)c3c(C)ncnc3C)CC2)C[C@@H]1C.O=C(O)/C=C\C(=O)O [VICRIVIROC MALEATE],Total Cell Count,U2OS; [1],301 and 111
same,Population Apoptotic (%),U2OS; [2],80% and 83%
same,Population Fragmented Nuclei (%),U2OS; [2],25%
same,Population Healthy Nuclei (%),U2OS; [2],68%
same,Population Hoechst High Intensity Objects (%),U2OS; [2],1%
same,Population Membrane Permeable-Phenotype (%),U2OS; [2],3% and 4%
same,Population Mitochondria Different-Phenotype (%),U2OS; [2],3% and 2%
same,Population Mitotic Cells (%),U2OS; [2],19% and 16%
same,Population Normal (%),U2OS; [2],98%
same,Population Pyknosed Nuclei (%),U2OS; [2],6%
same,Population Tubulin-Different-Phenotype (%),U2OS; [2],2% and 7%
same,Population Apoptotic (%),U2OS; [3],78% and 93%
same,Population Fragmented Nuclei (%),U2OS; [3],20% and 25%
same,Population Healthy Nuclei (%),U2OS; [3],68% and 62%
same,Population Hoechst High Intensity Objects (%),U2OS; [3],3% and 1%
same,Population Membrane Permeable-Phenotype (%),U2OS; [3],3% and 13%
same,Population Mitochondria Different-Phenotype (%),U2OS; [3],2% and 11%
same,Population Normal (%),U2OS; [3],96% and 98%
same,Population Pyknosed Nuclei (%),U2OS; [3],10% and 11%
same,Population Tubulin-Different-Phenotype (%),U2OS; [3],1% and 10%
same,Total Cell Count,U2OS; [3],416 and 142
same,Population Apoptotic (%),U2OS; [4],80% and 93%
same,Population Fragmented Nuclei (%),U2OS; [4],19% and 18%
same,Population Healthy Nuclei (%),U2OS; [4],70% and 68%
same,Population Hoechst High Intensity Objects (%),U2OS; [4],2% and 5%
same,Population Membrane Permeable-Phenotype (%),U2OS; [4],3%
same,Population Mitochondria Different-Phenotype (%),U2OS; [4],2% and 6%
same,Population Normal (%),U2OS; [4],97% and 94%
same,Population Pyknosed Nuclei (%),U2OS; [4],9% and 12%
same,Population Tubulin-Different-Phenotype (%),U2OS; [4],1% and 6%
same,Population Apoptotic (%),Fibroblast; [5],36%
same,Population Fragmented Nuclei (%),Fibroblast; [5],23%
same,Population Healthy Nuclei (%),Fibroblast; [5],53% and 51%
same,Population Hoechst High Intensity Objects (%),Fibroblast; [5],4%
same,Population Membrane Permeable-Phenotype (%),Fibroblast; [5],2% and 5%
same,Population Mitochondria Different-Phenotype (%),Fibroblast; [5],11% and 13%
same,Population Mitotic Cells (%),Fibroblast; [5],63%
same,Population Normal (%),Fibroblast; [5],95%
same,Population Pyknosed Nuclei (%),Fibroblast; [5],22% and 25%
same,Population Tubulin-Different-Phenotype (%),Fibroblast; [5],16% and 41%
same,Total Cell Count,Fibroblast; [5],138 and 190
same,Population Apoptotic (%),Fibroblast; [6],58% and 33%
same,Population Fragmented Nuclei (%),Fibroblast; [6],26% and 48%
same,Population Healthy Nuclei (%),Fibroblast; [6],59% and 33%
same,Population Hoechst High Intensity Objects (%),Fibroblast; [6],17% and 20%
same,Population Membrane Permeable-Phenotype (%),Fibroblast; [6],2% and 12%
same,Population Mitochondria Different-Phenotype (%),Fibroblast; [6],4%
same,Population Mitotic Cells (%),Fibroblast; [6],41% and 66%
same,Population Normal (%),Fibroblast; [6],82% and 79%
same,Population Pyknosed Nuclei (%),Fibroblast; [6],14% and 18%
same,Population Tubulin-Different-Phenotype (%),Fibroblast; [6],45% and 67%
same,Total Cell Count,Fibroblast; [6],208 and 186
same,Population Apoptotic (%),Fibroblast; [1],66% and 30%
same,Population Fragmented Nuclei (%),Fibroblast; [1],21% and 28%
same,Population Healthy Nuclei (%),Fibroblast; [1],57% and 50%
same,Population Hoechst High Intensity Objects (%),Fibroblast; [1],3%
same,Population Membrane Permeable-Phenotype (%),Fibroblast; [1],1% and 8%
same,Population Mitochondria Different-Phenotype (%),Fibroblast; [1],7% and 20%
same,Population Mitotic Cells (%),Fibroblast; [1],33% and 69%
same,Population Normal (%),Fibroblast; [1],96%
same,Population Pyknosed Nuclei (%),Fibroblast; [1],20% and 21%
same,Population Tubulin-Different-Phenotype (%),Fibroblast; [1],18% and 41%
same,Total Cell Count,Fibroblast; [1],138 and 204
same,Population Apoptotic (%),Fibroblast; [2],73% and 42%
same,Population Fragmented Nuclei (%),Fibroblast; [2],23% and 46%
same,Population Healthy Nuclei (%),Fibroblast; [2],64% and 39%
same,Population Hoechst High Intensity Objects (%),Fibroblast; [2],12% and 21%
same,Population Membrane Permeable-Phenotype (%),Fibroblast; [2],0% and 8%
same,Population Mitochondria Different-Phenotype (%),Fibroblast; [2],5% and 12%
same,Population Mitotic Cells (%),Fibroblast; [2],26% and 57%
same,Population Normal (%),Fibroblast; [2],87% and 78%
same,Population Pyknosed Nuclei (%),Fibroblast; [2],11% and 14%
same,Population Tubulin-Different-Phenotype (%),Fibroblast; [2],42% and 60%
same,Total Cell Count,Fibroblast; [2],196 and 183
same,Population Apoptotic (%),Fibroblast; [3],59% and 53%
same,Population Fragmented Nuclei (%),Fibroblast; [3],21% and 33%
same,Population Healthy Nuclei (%),Fibroblast; [3],56% and 50%
same,Population Hoechst High Intensity Objects (%),Fibroblast; [3],3% and 5%
same,Population Membrane Permeable-Phenotype (%),Fibroblast; [3],0% and 9%
same,Population Mitochondria Different-Phenotype (%),Fibroblast; [3],7% and 19%
same,Population Mitotic Cells (%),Fibroblast; [3],40% and 46%
same,Population Normal (%),Fibroblast; [3],96% and 95%
same,Population Pyknosed Nuclei (%),Fibroblast; [3],21% and 15%
same,Population Tubulin-Different-Phenotype (%),Fibroblast; [3],34% and 58%
same,Total Cell Count,Fibroblast; [3],127 and 180
same,Population Apoptotic (%),Fibroblast; [4],73% and 53%
same,Population Fragmented Nuclei (%),Fibroblast; [4],23% and 54%
same,Population Healthy Nuclei (%),Fibroblast; [4],65% and 35%
same,Population Hoechst High Intensity Objects (%),Fibroblast; [4],14% and 20%
same,Population Membrane Permeable-Phenotype (%),Fibroblast; [4],0% and 9%
same,Population Mitochondria Different-Phenotype (%),Fibroblast; [4],5% and 10%
same,Population Mitotic Cells (%),Fibroblast; [4],26% and 46%
same,Population Normal (%),Fibroblast; [4],85% and 79%
same,Population Pyknosed Nuclei (%),Fibroblast; [4],10% and 9%
same,Population Tubulin-Different-Phenotype (%),Fibroblast; [4],48% and 61%
same,Total Cell Count,Fibroblast; [4],206 and 193
